Results: ChEMBL document CHEMBL1146170, “Facile synthesis of substituted thiophenes via Pd/C-mediated sonogashira coupling in water” (2006)

What was measured:
Details in all cases: Homo sapiens
HT-29 = test: Growth inhibition of HT29 cells at 100 uM; values are per cent of control
LoVo [1] = test: Growth inhibition of LoVo cells at 100 uM; values are per cent of control
NCI-H460 = test: Growth inhibition of NCI-H460 cells at 100 uM; values are per cent of control
LoVo [2] = test: Growth inhibition of LoVo cells; format: functional
Procedure, shortened: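 LoVo human colon cancer cells were screened by the NCI standard anticancer protocol. Percentage cell growth was read after initial treatment at 100 µM. Follow-up testing used 10, 1.0, 0.1 and 0.01 µM. GI50 was the concentration giving 50% inhibition of cell growth.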

`Cc1ccc(C#Cc2cccs2)cc1` was tested, and the growth, % of control at 100 µM (HT-29) was 83%, the growth, % of control at 100 µM (LoVo [1]) was 83% and the growth, % of control at 100 µM (NCI-H460) was 68%.

`CC(C)(O)C#Cc1cccs1` showed a growth, % of control at 100 µM (HT-29) of 95%, a growth, % of control at 100 µM (LoVo [1]) of 78% and a growth, % of control at 100 µM (NCI-H460) of 105%.

`C(#Cc1cccs1)COc1ccccc1` showed a growth, % of control at 100 µM (HT-29) of 63%, a growth, % of control at 100 µM (LoVo [1]) of 47% and a growth, % of control at 100 µM (NCI-H460) of 88%.

With `O=[N+]([O-])c1ccc(OCC#Cc2cccs2)cc1` the GI50 (LoVo [2]) was 47.5 µM, the CC50 (LoVo [2]; read-out: LC50 (the source's name)) was 100 µM and the growth, % of control at 100 µM (HT-29) was 44%. The growth, % of control at 100 µM (LoVo [1]) was 26% and the growth, % of control at 100 µM (NCI-H460) was 48%.

For `CC(=O)Nc1ccsc1C#CC(C)(C)O`, the growth, % of control at 100 µM (HT-29) was 90%, the growth, % of control at 100 µM (LoVo [1]) was 78% and the growth, % of control at 100 µM (NCI-H460) was 56%.
